# Bioassay records (PubChem BioAssay)
# The list is not random: actives were taken first. Their share in the collection is about 4.1%.
# KCNQ1 inh: inhibitors of human KCNQ1 channel, primary screen, cell-based, thallium flux, high-throughput; CHO-K1 KCNQ1, FluxOR thallium flux fluorescence; hits give high values; B-score at 10 µM; 310,000 tested, 1.3% active; AID 2642, 2010;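 active means compounds whose thallium flux B-score, printed positive for inhibition, exceeds three library SD while starting fluorescence stays within three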;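 further: channel opened by potassium depolarization with thallium stimulus after 20 min compound exposure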
# KCNQ1 act: potentiators or activators of KCNQ1 channel, primary screen, cell-based, thallium flux, high-throughput | 310,000 tested, 0.35% active | B-score at 10 µM | CHO-K1 KCNQ1, thallium flux FluxOR fluorescence; hits give high values | Potassium voltage-gated channel subfamily KQT member 1 (Homo sapiens), P51787 | AID 2648, 2010;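 active means fluorescence ratio B-score, a plate-corrected score, at least three library SD, with initial intensity B-score within 5 SD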
#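 Material: CHO-K1 cells stably expressing KCNQ1. Medium: assay buffer for compound exposure, DMSO matched across wells. Reagent: K+/Tl+ depolarizing stimulus. Compound dosing: single-concentration screen. Times: 37 °C overnight plating, 90-min dark dye load, 20-min compound pretreatment. Technique: FluxOR Tl+ flux fluorescence.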
# hERG protect: hERG rescue from dofetilide block, primary screen, cell-based, CHO-hERG, FluxOR thallium flux, dofetilide IC70; Voltage-gated inwardly rectifying potassium channel KCNH2 (Homo sapiens), Q12809; dofetilide IC70 present; activation (rescue from dofetilide block), less the hit threshold, % at 10 µM; 310,000 tested, 0.51% active; AID 1511, 2009;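 active means activation above the mean of controls blocked by dofetilide plus 5 SD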;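 further: thallium influx through hERG after potassium depolarization seen as dye fluorescence rise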
# KCC2 mod: KCC2 cotransporter modulators, thallium flux, primary screen, cell-based, HEK293 KCC2, FluoZin-2 fluorescence, MLSMR; 190,000 tested, 2.2% active; B-score of Tl+ flux slope (higher = more flux/activation; lower = inhibition) at 10 µM; KCC2 cells, thallium flux FluoZin-2 fluorescence;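 active means thallium flux slope and its plate-corrected score both differing from the plate sample mean at a set confidence after two filtering rounds, in either direction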;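 further: slope of fluorescence scaled to starting intensity during 10 to 20 s after thallium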
# KCNK9 block: KCNK9 potassium channel inhibitors, primary screen, HEK293 cells, thallium flux; Potassium channel subfamily K member 9 (Homo sapiens), Q9NPC2; FluxOR thallium flux fluorescence; hits give low values; B-score at 10 µM; 310,000 tested, 1.2% active; AID 488922, 2010;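 active means ratio B-score over 3 SD below the library mean, with starting fluorescence within 5 SD of its mean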;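 further: negative B-score means less thallium flux so channel inhibition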
# KCNK3 inh: human KCNK3 channel inhibitors, primary screen, CHO cells, FluxOR thallium flux, B-score. Potassium channel subfamily K member 3 (Homo sapiens), O14649. B-score at 10 µM. FluxOR fluorescence; hits give low values. 340,000 tested, 0.84% active;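 active means B-score under library mean minus 4 SD, starting fluorescence ratio at most library mean plus 5 SD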;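 further: more negative B-score means stronger inhibition of thallium flux through KCNK3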
# KCNK9 inh conf: KCNK9 potassium channel inhibitors, confirmation, HEK293 cells, thallium flux, duplicate; shares compounds with KCNK9 block; FluxOR thallium flux fluorescence; inhibition, % at 10 µM; 4,900 tested, 43% active;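 active means thallium signal inhibited by more than 5 SD of the compound-free buffer control wells, on both duplicate plates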;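 further: 0% = assay buffer control wells without compound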
# Kir21 sel: mouse Kir2.1 channel inhibition, confirmation, selectivity assay for KCNK9 modulator project, cell-based, HEK293, thallium flux. shares compounds with KCNK9 block. Kir2.1 cells, FluxOR thallium flux fluorescence. inhibition, % at 10 µM. 4,900 tested, 4% active. AID 492993, 2010;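 active means thallium signal drop more than 5 SD beyond the mean of the no-compound control wells, seen in both duplicate plates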;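 further: signal is fluorescence rise after thallium addition divided by baseline fluorescence; plate controls were assay buffer only for no effect and full block by chlorpromazine control for full effect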
# Target sequence (P35561 whole entry, looked up): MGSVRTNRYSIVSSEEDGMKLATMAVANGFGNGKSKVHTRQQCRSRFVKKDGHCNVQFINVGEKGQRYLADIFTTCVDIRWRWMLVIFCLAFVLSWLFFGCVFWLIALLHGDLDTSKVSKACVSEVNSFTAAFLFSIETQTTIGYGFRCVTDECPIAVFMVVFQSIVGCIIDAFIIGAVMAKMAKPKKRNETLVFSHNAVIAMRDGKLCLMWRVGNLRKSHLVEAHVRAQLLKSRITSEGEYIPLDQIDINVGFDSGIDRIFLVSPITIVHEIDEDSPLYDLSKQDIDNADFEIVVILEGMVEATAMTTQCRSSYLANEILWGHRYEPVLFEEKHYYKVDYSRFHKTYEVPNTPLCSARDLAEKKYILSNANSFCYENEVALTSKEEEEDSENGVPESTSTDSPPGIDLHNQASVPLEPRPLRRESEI
# KCNK9 uninduced: thallium flux in non-induced HEK293 cells, confirmation, counter-screen for KCNK9 inhibitor project, cell-based, second counter screen, non-induced KCNK9-HEK293; shares compounds with KCNK9 block; FluxOR thallium flux; inhibition, % at 10 µM; 4,900 tested, 40% active;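 active means thallium signal drop beyond 5 SD of the untreated control mean, on both duplicate plates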;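 further: plate controls were buffer only IC0 wells for no effect and SID17386958 at its maximal inhibitory level for full effect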
# KCNK3 inh conf: retest of human KCNK3 channel inhibitors, confirmation, CHO cells, FluxOR thallium flux, triplicate; ratio percent of control, % at 10 µM; shares compounds with KCNK3 inh; FluxOR fluorescence; 0% buffer, 100% carvedilol maximal block; 2,400 tested, 99% active;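 active means ratio percent of control, averaged over triplicates, above buffer control mean plus 5 SD, cut at about 64% in these data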;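 further: ratio is the fluorescence rise from min to max over baseline after thallium stimulus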
# KCNK3 noninduced: thallium flux inhibition in non-induced cells, primary screen, counter-screen for KCNK3 inhibitor project, cell-based, non-induced KCNK3 line, FluxOR thallium, triplicate. shares compounds with KCNK3 inh. non-induced KCNK3 parental cells; hits give low values. thallium flux ratio (lower = more inhibition) at 10 µM. 2,400 tested, 40% active;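 active means thallium flux ratio, averaged over three wells, more than 5 SD below the buffer control mean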;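 further: host cells are CHO cells without KCNK3 induction; ratio is peak minus trough fluorescence over baseline then normalized to buffer controls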
# Starred values were filed as active, the others as inactive; i = inactive; x = no result given.
SMILES,KCNQ1 inh,KCNQ1 act,hERG protect,KCC2 mod,KCNK9 block,KCNK3 inh,KCNK9 inh conf,Kir21 sel,KCNK9 uninduced,KCNK3 inh conf,KCNK3 noninduced
Cc1noc(C)c1COc1ccccc1C(=O)NCCc1ccc(Cl)cc1,i,i,-15,x,-20*,-9.4*,63%*,i,35%*,81*,i
CSc1cccc(NC(=S)N2CCC(c3ccccc3)C2)c1 (stereo not drawn),i,i,-7,x,i,i,i,i,i,x,x
Cc1cc(C)cc(Oc2ncnc3c2ncn3Cc2c(Cl)cccc2Cl)c1,i,i,1,x,i,i,i,i,i,x,x
O=C(Nc1cccc(-c2cc3ccccc3oc2=O)c1)c1ccc(Br)o1,i,i,-11,-0.095,-8.7*,-11*,34%*,i,i,121*,0.15*
O=C(CCS(=O)(=O)c1cccc2nonc12)Nc1ccc(Br)cc1,i,i,-3,x,i,i,x,x,x,x,x
O=C(NCCc1ccc(OC(F)F)cc1)C1CC(=O)N(c2ccc3c(c2)OCCO3)C1 (stereo not drawn),x,x,x,x,x,i,x,x,x,x,x
CCCCCCCCCCOC(=O)Cn1c(COc2cccc(C)c2)[n+](C)c2ccccc21,i,i,-13,x,-14*,-10*,64%*,64%*,i,100*,i
CN(C(=O)CSC(=O)c1ccccc1)c1ccccc1,i,i,-14,x,i,i,x,x,x,x,x
CCn1c(SCc2ccc(OC)c(F)c2)nc2ccccc2c1=O,i,i,-3,x,-20*,-12*,78%*,i,46%*,107*,i
O=C(CC(CC(=O)c1ccccc1)c1ccccc1)c1ccccc1,i,i,-10,x,-12*,-11*,36%*,i,34%*,110*,i
Cc1ccc([N+](=O)[O-])cc1-c1[nH]c(-c2ccc(O)c(O)c2)nc1-c1ccccc1,i,i,-29,x,-9*,-9.8*,40%*,i,i,111*,i
Cc1cc2nc(-c3cccc(NC(=O)c4ccc(Br)o4)c3)oc2cc1C,i,i,-9,0.097,-9.8*,-9.5*,38%*,i,i,121*,0.14*
Cc1ccc(NC2CCCN(C(=O)c3cn(C)c4ccccc34)C2)cc1C (stereo not drawn),i,i,-12,x,i,i,i,i,i,x,x
COC(=O)c1ccccc1CON1C(=O)C(C)(C)N(OCc2ccccc2C(=O)OC)C(=O)C1(C)C,i,i,-10,-0.28,i,i,i,i,i,x,x
Cn1c(SCC(=O)Nc2ccc(C(=O)O)cc2)nc2scc(-c3ccccc3Cl)c2c1=O,x,x,x,x,x,i,x,x,x,x,x
